In ChEMBL document CHEMBL5678806, “NMS-P937, an orally available, specific small-molecule polo-like kinase 1 inhibitor with antitumor activity in solid and hematologic malignancies” (Mol Cancer Ther, 2012):
Calls of active or inactive are those of the source. The calls are words filed in the database; no cut-off is given here.

What was measured:
[1] = target: SRSF protein kinase 3 (Homo sapiens) (UniProt Q9UPE1); assay: Inhibition of N-terminal 6His-tagged recombinant human full-length MSSK1 expressed in baculovirus infected Sf21 cells assessed as residual activity at 1 uM relative to control
[2] = target: Serine/threonine-protein kinase haspin (Homo sapiens, UniProt Q8TF76); assay: Inhibition of Haspin (unknown origin) in presence of [gamma-33P]ATP
[3] = test system: A2780; assay: Induction of mitosis in human A2780 cells xenografted in nu/nu mouse assessed as decreased NPM phosphorylation on Thr199 at 60 mg/kg, po administered for 12 to 24 hrs by immunohistochemistry analysis; format: functional, organism-based; details: time lower […], time upper 24.0 hrs
[4] = target: Tyrosine-protein kinase Fes/Fps (Homo sapiens) (UniProt P07332); assay: Inhibition of N-terminal His6-tagged recombinant full length human Fes expressed in baculovirus infected Sf21 cells assessed as residual activity at 0.1 uM relative to control
[5] = test system: HCC1419; assay: Antiproliferative activity against human HCC1419 cells assessed as inhibition of cell growth incubated for 72 hrs by cell-titer glo assay; format: functional, cell-based; details: HCC1419, 72 h
In short: (§1)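 Cells seeded at 10,000–30,000/cm² (adherent) or 100,000/mL (nonadherent) in medium with 10% fetal calf serum; after 24 h, treated in duplicate with serial dilutions for 72 h. Viable cell number read by CellTiter-Glo luminescence; IC50 from sigmoidal fit; at least two independent experiments.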

[6] = target: Tyrosine-protein kinase ZAP-70 (Homo sapiens) (UniProt P43403); assay: Inhibition of C-terminal His6 tagged recombinant human full length ZAP-70 expressed in Sf21 cells assessed as residual activity at 0.1 uM relative to control
[7] = target: RAF proto-oncogene serine/threonine-protein kinase (Homo sapiens) (UniProt P04049); assay: Inhibition of N-terminal GST-tagged recombinant human c-RAF (306 to 648 residues) expressed in Sf9 cells assessed as residual activity at 0.1 uM relative to control
[8] = target: Dual specificity mitogen-activated protein kinase kinase 1 (Homo sapiens) (UniProt Q02750); assay: Inhibition of N-terminal GST and C-terminal His6-tagged recombinant full-length human MEK1 expressed in E. coli assessed as residual activity at 0.1 uM relative to control
[9] = test system: A2780; assay: Induction of DNA damage in human A2780 cells assessed as H2AX phosphorylation at 0.5 to 1 uM incubated for 8 hrs followed by compound washout and measured after 24 to 48 hrs by Western blotting analysis; format: functional, cell-based; details: dose 0.5-1 µM
[10] = Tmax in Beagle dog at 5 mg/kg, po by LC-MS analysis; format: ADME, organism-based, Canis lupus familiaris; details: in vivo
[11] = test system: MOLM-13; assay: Antiproliferative activity against human MOLM-13 cells assessed as inhibition of cell growth incubated for 72 hrs by cell-titer glo assay; format: functional, cell-based; details: MOLM-13, 72 h
In short: (§2)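 Cells from ATCC or ECACC, kept in supplier-recommended medium with 1% penicillin-streptomycin at 37°C, 5% CO₂. Seeded at 10,000–30,000/cm² (adherent) or 100,000/mL (nonadherent) in medium with 10% fetal calf serum. Dosed after 24 h in duplicate with serial dilutions. Viable cells read by CellTiter-Glo 72 h later. IC50 from sigmoidal fit. At least two independent experiments.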

[12] = test system: MV4-11; assay: Antiproliferative activity against human MV4-11 cells assessed as inhibition of cell growth incubated for 72 hrs by cell-titer glo assay; format: functional, cell-based; details: MV4-11, 72 h; in short: as §2
[13] = test system: SW480; assay: Antiproliferative activity against human SW480 cells assessed as inhibition of cell growth incubated for 72 hrs by cell-titer glo assay; format: functional, cell-based; details: SW480, 72 h
[14] = Inhibition of CDK2/CycA (unknown origin) in presence of [gamma-33P]ATP; design: species or system Homo sapiens
[15] = test system: HCT-116; assay: Antiproliferative activity against human HCT-116 cells assessed as inhibition of cell growth incubated for 72 hrs by cell-titer glo assay; format: functional, cell-based; details: HCT-116, 72 h; in short: as §1
[16] = target: Rho-associated protein kinase 1 (Homo sapiens) (UniProt Q13464); assay: Inhibition of N-terminal His6-tagged recombinant human ROCK-I (17 to 535 residues) expressed in baculovirus infected Sf21 cells assessed as residual activity at 1 uM relative to control
[17] = target: Ephrin type-A receptor 2 (Homo sapiens, UniProt P29317); assay: Inhibition of EphA2 (unknown origin) in presence of [gamma-33P]ATP
[18] = test system: KU812 cell line; assay: Antiproliferative activity against human KU812 cell line assessed as inhibition of cell growth incubated for 72 hrs by cell-titer glo assay; format: functional, cell-based; details: KU812, 72 h; in short: as §1
[19] = target: Ribosomal protein S6 kinase beta-1 (Homo sapiens) (UniProt P23443); assay: Inhibition of N-terminal His6-tagged recombinant p70S6K (1 to 421 residues) (unknown origin) expressed in baculovirus infected Sf21 cells assessed as residual activity at 1 uM relative to control
[20] = test system: Caco-2; assay: Antiproliferative activity against human Caco-2 cells assessed as inhibition of cell growth incubated for 72 hrs by cell-titer glo assay; format: functional, cell-based; details: Caco-2, 72 h
In short: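 Cells seeded 10,000–30,000/cm² (adherent) or 100,000/mL (suspension) in medium with 10% fetal calf serum; after 24 h treated in duplicate with serial dilutions for 72 h. Viable cells read by CellTiter-Glo luminescence; IC50 from sigmoidal fit; at least two independent experiments.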

[21] = target: Aurora kinase A (Homo sapiens) (UniProt O14965); assay: Inhibition of N-terminal 6His-tagged recombinant full-length human Aurora-A expressed in Sf21 cells assessed as residual activity at 1 uM relative to control
[22] = Antiproliferative activity against human adriamycin-resistant RPMI-8226-ADR cells assessed as inhibition of cell growth incubated for 72 hrs by cell-titer glo assay; format: functional, cell-based
[23] = test system: HCC 2998; assay: Antiproliferative activity against human HCC 2998 cells assessed as inhibition of cell growth incubated for 72 hrs by cell-titer glo assay; format: functional, cell-based; details: HCC 2998, 72 h; in short: as §1
[24] = test system: SW48; assay: Antiproliferative activity against human SW48 cells assessed as inhibition of cell growth incubated for 72 hrs by cell-titer glo assay; format: functional, cell-based; details: SW48, 72 h
[25] = test system: MDA-MB-231; assay: Antiproliferative activity against human MDA-MB-231 cells assessed as inhibition of cell growth incubated for 72 hrs by cell-titer glo assay; format: functional, cell-based; details: MDA-MB-231, 72 h; in short: as §1
[26] = target: T1, Serine/threonine-protein kinase tousled-like 2 (Homo sapiens, UniProt Q86UE8); assay: Inhibition of N-terminal 6His-tagged recombinant human TLK2 (388 to end residues) expressed in baculovirus infected Sf21 cells assessed as residual activity at 0.1 uM relative to control
Target sequence in this assay (Q86UE8 whole entry, looked up): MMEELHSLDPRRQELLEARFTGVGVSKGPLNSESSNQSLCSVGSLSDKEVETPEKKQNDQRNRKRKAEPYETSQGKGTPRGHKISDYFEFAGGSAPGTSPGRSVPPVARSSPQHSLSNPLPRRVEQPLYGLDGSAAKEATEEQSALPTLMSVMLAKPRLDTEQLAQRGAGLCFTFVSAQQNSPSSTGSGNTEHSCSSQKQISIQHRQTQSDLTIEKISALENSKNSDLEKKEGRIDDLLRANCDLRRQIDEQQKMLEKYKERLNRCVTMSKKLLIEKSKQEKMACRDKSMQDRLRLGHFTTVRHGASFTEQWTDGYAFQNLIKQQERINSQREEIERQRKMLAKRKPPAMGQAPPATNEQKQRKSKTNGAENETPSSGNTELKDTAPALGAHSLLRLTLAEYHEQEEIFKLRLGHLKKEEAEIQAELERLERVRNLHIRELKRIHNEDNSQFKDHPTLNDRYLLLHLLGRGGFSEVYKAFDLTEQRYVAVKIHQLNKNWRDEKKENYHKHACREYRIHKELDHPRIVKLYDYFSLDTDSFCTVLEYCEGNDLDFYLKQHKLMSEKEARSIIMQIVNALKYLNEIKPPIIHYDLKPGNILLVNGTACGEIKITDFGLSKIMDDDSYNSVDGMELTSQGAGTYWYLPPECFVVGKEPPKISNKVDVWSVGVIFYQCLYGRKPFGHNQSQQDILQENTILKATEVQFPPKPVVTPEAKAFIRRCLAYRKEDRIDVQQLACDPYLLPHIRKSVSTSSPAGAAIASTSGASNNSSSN

[27] = target: Dual specificity mitogen-activated protein kinase kinase 7 (Homo sapiens) (UniProt O14733); assay: Inhibition of N-terminal GST-tagged recombinant human MKK7beta (2 to end residues) expressed in E. coli assessed as residual activity at 0.1 uM relative to control
[28] = target: T1, Serine/threonine-protein kinase tousled-like 2; assay: Inhibition of TLK2 (unknown origin) in presence of [gamma-33P]ATP
Target sequence in this assay (Q86UE8 whole entry): as the sequence (Q86UE8 whole entry, looked up) above

Chain of Dual specificity mitogen-activated protein kinase kinase 7 (Homo sapiens) (O14733 whole entry): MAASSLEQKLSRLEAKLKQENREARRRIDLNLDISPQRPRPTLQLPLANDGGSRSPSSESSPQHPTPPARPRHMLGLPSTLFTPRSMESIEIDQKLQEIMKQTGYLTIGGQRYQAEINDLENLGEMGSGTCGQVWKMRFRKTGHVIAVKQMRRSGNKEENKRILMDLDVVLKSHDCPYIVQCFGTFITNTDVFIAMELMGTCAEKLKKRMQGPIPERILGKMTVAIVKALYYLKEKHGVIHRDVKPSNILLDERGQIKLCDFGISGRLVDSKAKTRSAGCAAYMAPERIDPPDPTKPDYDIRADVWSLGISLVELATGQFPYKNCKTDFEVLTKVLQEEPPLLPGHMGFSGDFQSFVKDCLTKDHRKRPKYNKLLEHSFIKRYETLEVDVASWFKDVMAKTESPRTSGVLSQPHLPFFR
Chain of Dual specificity mitogen-activated protein kinase kinase 1 (Homo sapiens) (Q02750 whole entry): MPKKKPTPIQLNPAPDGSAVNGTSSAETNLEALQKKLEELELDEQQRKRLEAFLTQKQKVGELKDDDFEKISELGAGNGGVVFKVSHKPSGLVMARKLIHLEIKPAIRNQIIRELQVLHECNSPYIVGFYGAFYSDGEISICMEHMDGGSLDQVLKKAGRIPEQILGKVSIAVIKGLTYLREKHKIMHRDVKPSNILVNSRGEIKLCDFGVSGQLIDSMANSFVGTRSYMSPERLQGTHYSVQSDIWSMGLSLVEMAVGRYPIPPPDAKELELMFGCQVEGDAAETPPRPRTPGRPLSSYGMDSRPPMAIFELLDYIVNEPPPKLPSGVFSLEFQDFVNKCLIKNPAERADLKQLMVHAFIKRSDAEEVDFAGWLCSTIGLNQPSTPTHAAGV
Chain of Tyrosine-protein kinase Fes/Fps (Homo sapiens) (P07332 whole entry): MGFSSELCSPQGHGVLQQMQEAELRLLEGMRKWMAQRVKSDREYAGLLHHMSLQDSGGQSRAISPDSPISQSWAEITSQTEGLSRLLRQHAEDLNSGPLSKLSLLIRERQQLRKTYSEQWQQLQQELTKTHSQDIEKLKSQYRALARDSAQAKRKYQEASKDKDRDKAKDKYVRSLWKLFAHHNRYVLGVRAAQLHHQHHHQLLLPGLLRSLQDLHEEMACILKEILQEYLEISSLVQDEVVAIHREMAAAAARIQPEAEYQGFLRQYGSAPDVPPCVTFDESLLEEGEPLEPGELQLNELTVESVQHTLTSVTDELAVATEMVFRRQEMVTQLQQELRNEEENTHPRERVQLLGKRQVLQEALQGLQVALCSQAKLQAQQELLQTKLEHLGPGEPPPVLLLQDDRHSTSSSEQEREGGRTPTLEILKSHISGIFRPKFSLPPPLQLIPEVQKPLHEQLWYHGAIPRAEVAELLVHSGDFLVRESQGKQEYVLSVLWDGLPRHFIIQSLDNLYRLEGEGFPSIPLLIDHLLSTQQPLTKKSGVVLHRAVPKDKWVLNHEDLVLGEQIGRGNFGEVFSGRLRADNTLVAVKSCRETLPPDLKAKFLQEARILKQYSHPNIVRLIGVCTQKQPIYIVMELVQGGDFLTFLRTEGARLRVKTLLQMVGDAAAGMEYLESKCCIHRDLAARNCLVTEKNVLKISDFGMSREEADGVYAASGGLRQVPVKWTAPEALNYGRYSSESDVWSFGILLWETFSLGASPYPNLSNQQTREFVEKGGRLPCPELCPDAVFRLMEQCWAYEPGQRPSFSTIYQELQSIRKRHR
Chain of Ribosomal protein S6 kinase beta-1 (Homo sapiens) (P23443 whole entry, looked up, the tested form may be a part): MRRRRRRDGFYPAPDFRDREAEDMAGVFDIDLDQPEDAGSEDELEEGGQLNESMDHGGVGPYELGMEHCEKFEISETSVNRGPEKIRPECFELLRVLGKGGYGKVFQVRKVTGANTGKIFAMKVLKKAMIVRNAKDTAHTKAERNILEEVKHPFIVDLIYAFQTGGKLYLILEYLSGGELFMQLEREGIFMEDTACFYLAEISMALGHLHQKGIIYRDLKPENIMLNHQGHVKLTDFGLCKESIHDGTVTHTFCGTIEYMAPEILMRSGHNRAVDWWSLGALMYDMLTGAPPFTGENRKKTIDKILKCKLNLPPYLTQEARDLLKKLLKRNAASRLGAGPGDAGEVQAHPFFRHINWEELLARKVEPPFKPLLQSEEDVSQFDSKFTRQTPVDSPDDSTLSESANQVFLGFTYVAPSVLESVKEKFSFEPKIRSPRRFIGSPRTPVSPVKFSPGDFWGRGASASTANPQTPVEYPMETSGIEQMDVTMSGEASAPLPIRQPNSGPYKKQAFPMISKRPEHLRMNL
Chain of Ephrin type-A receptor 2 (P29317 whole entry): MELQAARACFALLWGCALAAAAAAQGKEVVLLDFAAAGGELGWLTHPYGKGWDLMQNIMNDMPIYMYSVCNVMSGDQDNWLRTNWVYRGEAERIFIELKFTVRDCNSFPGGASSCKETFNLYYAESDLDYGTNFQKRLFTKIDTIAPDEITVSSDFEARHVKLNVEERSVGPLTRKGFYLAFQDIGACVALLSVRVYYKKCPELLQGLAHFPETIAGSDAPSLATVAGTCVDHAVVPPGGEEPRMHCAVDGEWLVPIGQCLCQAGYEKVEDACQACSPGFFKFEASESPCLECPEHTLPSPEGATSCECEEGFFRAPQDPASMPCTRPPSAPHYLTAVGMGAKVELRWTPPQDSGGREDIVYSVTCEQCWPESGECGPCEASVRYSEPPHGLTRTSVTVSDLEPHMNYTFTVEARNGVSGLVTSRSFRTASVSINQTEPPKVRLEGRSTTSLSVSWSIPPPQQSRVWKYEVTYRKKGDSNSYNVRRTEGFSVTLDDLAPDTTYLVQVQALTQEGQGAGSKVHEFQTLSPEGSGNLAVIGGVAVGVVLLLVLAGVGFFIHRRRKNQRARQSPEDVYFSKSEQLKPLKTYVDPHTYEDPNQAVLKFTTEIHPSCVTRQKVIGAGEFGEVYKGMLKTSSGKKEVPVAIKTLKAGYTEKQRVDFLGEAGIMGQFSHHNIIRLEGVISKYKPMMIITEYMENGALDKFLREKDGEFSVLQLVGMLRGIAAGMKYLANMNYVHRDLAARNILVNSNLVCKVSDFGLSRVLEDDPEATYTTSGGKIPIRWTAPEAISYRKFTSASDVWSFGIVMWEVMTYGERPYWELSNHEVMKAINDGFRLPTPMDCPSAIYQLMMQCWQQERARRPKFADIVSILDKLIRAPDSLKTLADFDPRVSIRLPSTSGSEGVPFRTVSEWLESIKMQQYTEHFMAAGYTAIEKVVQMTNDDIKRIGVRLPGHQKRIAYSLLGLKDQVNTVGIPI
Chain of Tyrosine-protein kinase ZAP-70 (Homo sapiens) (P43403 whole entry, the tested form may be a part): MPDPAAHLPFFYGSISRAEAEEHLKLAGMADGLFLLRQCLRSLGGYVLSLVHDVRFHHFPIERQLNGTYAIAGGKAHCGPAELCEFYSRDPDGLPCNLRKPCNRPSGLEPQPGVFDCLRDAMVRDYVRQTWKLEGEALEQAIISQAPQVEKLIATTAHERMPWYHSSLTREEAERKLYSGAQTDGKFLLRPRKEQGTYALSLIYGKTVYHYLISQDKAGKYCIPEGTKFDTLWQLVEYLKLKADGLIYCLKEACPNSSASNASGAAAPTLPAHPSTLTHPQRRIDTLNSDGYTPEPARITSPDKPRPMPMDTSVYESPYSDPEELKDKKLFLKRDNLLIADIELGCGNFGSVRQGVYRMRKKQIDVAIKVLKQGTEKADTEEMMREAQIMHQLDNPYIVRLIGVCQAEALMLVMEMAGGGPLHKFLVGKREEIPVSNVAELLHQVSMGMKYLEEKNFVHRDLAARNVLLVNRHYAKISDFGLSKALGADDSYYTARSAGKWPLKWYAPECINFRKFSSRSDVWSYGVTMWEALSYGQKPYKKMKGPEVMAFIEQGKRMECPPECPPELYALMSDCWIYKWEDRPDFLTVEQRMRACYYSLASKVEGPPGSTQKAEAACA
Chain of Aurora kinase A (Homo sapiens) (O14965 whole entry): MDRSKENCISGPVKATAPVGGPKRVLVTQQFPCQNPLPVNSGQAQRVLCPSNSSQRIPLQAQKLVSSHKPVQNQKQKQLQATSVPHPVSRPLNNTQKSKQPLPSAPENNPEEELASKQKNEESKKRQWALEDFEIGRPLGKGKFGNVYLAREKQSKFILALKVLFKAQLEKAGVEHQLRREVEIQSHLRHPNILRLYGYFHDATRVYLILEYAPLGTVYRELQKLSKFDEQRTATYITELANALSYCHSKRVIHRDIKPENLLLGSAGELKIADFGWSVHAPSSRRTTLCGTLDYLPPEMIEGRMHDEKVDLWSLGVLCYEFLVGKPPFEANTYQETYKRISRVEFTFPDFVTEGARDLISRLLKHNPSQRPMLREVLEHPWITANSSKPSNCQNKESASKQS

CN1CCN(c2ccc(OC(F)(F)F)c(Nc3ncc4c(n3)-c3c(c(C(N)=O)nn3CCO)CC4)c2)CC1 [ONVANSERTIB]
Activity [1]: 89%
IC50 [2]: > 10000 nM
Activity [3]: Active
Activity [4]: 73%
IC50 [5]: 42 nM
Activity [6]: 88%
Activity [7]: 93%
Activity [8]: 113%
Activity [9]: Active
Tmax [10]: 1.2 h
IC50 [11]: 22 nM
IC50 [12]: 58 nM
IC50 [13]: 618 nM
IC50 [14]: > 10000 nM
IC50 [15]: 86 nM
Activity [16]: 132%
IC50 [17]: > 10000 nM
IC50 [18]: 20 nM
Activity [19]: 76%
IC50 [20]: 4760 nM
Activity [21]: 113%
IC50 [22]: 1310 nM
IC50 [23]: 132 nM
IC50 [24]: 32 nM
IC50 [25]: 172 nM
Activity [26]: 182%
Activity [27]: 85%
IC50 [28]: > 10000 nM
